A selection: hits, their analogues and other compounds. The true share with any hit is near 2%.
Myeloid diff 2: promotes myeloid progenitor differentiation. ER-HoxA9 myeloid progenitors, lysozyme-GFP differentiation, flow cytometry. calls only at 10 µM. actives 1% (n = 360,000);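 active = normalized GFP-positive differentiation at or above the plate's own cutoff, the solvent-only control mean plus 3 SD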;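 note: cells exposed to compound for four days before flow analysis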
T cell HTS: modulates CD8 T cell binding to vesicles; actives 0.068% (n = 330,000); response (vesicle binding), % at 7 µM; AID 2052; 2C CD8+ T cell-vesicle binding, flow cytometry; active compounds read low;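 active = response, share of CD8 T cells binding vesicles, and their 90th percentile fluorescence all below set limits, cut at about 80% in these data, passing the limit was not always enough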;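 note: values below 100% mean blocked vesicle binding to the CD8+ T cells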
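Material: 2C TCR transgenic mouse naive CD8+ T cells, MACS-purified. Also added: QL9-charged Drosophila Ld/ICAM-1/B7-1 vesicles. Timing: binding 1.5 h at 37 °C. Measured by: high-throughput flow cytometry with anti-B7-1 and anti-CD8 staining. Read-out: percent CD8+ FL2 mean versus row control. Controls: Unloaded micro-vesicles (low), QL9 vesicles with 0.7% DMSO (high).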
GAA850 FXN act: increases GAA850 frataxin promoter reporter activity; HEK293 lucGAA850 FXN promoter luciferase reporter, 24 h; percent of 10 µM SAHA response; activation, % at 6 µM; actives 0.56% (n = 360,000); AID 540364;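 active = activation above the average of all compounds screened plus 3 SD, cutoff fixed separately per campaign, cut at about 7.5% in these data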;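 note: 0% = DMSO wells and 100% = 10 µM SAHA wells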
NR2E3 ag-1: activates human NR2E3 receptor. CHO-S Gal4-NCOR/VP16-NR2E3 two-hybrid, luciferase. inhibition of corepressor binding, % at 3.98 µM. actives 0.35% (n = 360,000). AID 602229;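 active = inhibition above the mean of all tested compounds plus 3 SD, cut at about 70% in these data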;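 note: 0% = DMSO with NR2E3 transfected cells and 100% = cells lacking NR2E3 construct; higher means lower luciferase signal from less NR2E3 corepressor binding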
Target sequence (Q9Y5X4 whole entry, looked up, the tested form may be a part): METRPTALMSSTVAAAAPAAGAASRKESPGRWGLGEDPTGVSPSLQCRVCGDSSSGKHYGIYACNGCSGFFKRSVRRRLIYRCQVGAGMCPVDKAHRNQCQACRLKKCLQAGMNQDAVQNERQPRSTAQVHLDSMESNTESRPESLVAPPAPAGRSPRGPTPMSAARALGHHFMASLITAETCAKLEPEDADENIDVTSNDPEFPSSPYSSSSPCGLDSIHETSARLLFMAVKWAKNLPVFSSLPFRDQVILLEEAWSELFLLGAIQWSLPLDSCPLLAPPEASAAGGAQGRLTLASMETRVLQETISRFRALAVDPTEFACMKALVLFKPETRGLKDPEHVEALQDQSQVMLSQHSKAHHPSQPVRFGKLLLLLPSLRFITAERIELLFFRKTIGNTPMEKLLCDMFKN
NR2E3 ag-2: activates human photoreceptor nuclear receptor NR2E3; Q9Y5X4; GST-NR2E3/biotin-RetCOR TR-FRET, 1536-well; inhibition of corepressor binding, % at 4.78 µM; actives 0.12% (n = 320,000); AID 2300;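 active = percent inhibition above the cutoff of mean plus 3 SD of all tested compounds, set per screening campaign, cut at about 20% in these data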;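 note: 0% = DMSO wells and 100% = biotin wells as full block of FRET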
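System: GST-tagged NR2E3 plus biotinylated RetCOR corepressor; Amount: 1.35 nM GST-tagged NR2E3 final; Dosing: single nominal compound dose of 4.8 µM; Schedule: 5 h incubation at 4 °C; Technique: TR-FRET with europium anti-GST and streptavidin-D2, 340 nm excitation; Controls: biotin wells as high control, 0.6% DMSO wells as low control.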
Active calls of the source: *; i = inactive; nt = no result shown; + = active, no number.

SMILES | Myeloid diff 2 | T cell HTS | GAA850 FXN act | NR2E3 ag-1 | NR2E3 ag-2
COc1ccc(/C=N/NC(=O)c2cccc(NC(=O)c3ccc(Cl)cc3)c2)c(OC)c1 | + | 234 | 2 | -29 | 1
Cc1c(NC(=S)/C=C2\N(C)c3ccccc3C2(C)C)c(=O)n(-c2ccccc2)n1C | + | 584 | 0 | 9 | 5
COc1cc(/C=C(\C#N)c2nc3ccccc3s2)ccc1OCC(=O)Nc1ccccc1 | + | 498 | 2 | -18 | 5
Cc1cccc(CSC(=N)N)c1 | i | 382 | 3 | 4 | -2
CCCCC(=O)N(C)c1c(CC)nc2c(OCC(=O)c3ccc(F)cc3)cccn12 | i | nt | -2 | 9 | nt
COc1ncccc1-c1ccc2nncn2c1 | i | nt | 0 | -16 | nt
Cc1ccc(-c2ccc([C@H]3[C@@H]4C=CCC[C@@]4(C)C(=O)N3Cc3ccccc3)c(F)c2)cc1 | i | 268 | 1 | 6 | -7
c1cnc2nc3c4ccccc4c4ccccc4c3nc2c1 | + | nt | 4 | 40 | nt
CCC(=O)Nc1cc(-c2nn(C)c(=O)c3ccccc23)ccc1OC | i | 229 | 1 | 8 | 1
CC1(C)Cc2ccccc2C2CC(O)C(=O)N21 (stereo not given) | + | 820 | -2 | -4 | -2
O=C(NCc1ccc(F)cc1)c1cccc2c1C(=O)c1ccc(N3CCC(N4CCCCC4)CC3)cc1S2(=O)=O | + | nt | 1 | -4 | nt
N#CC(C#N)=C1C=C2C=C(N3CCOCC3)CCC2CC1 (stereo not given) | + | nt | -1 | -16 | nt
COc1ccccc1NC(=O)N1CCCC1 | i | 177 | -2 | 5 | -2
CCCCOCCCn1c(-c2ccco2)nc2nc3ccccc3nc21 | + | 204 | 3 | -11 | 0
CN1CCCN(S(=O)(=O)c2cccc(C(F)(F)F)c2)c2nc3ccccc3nc21 | + | 370 | 2 | 11 | 3
C(=N\Nc1nc2ccccc2[nH]1)/c1ccncc1 | i | 407 | 2 | -67 | 0
CC(=O)Nc1cc(-c2ccccc2N(C)C)cn2c(-c3cccc(C(F)(F)F)c3)cnc12 | + | nt | 0 | -11 | nt
CCc1ccc(/C(C)=N\Nc2ccc([N+](=O)[O-])cc2)cc1 | + | 313 | 2 | -45 | 2
COc1ccc(CCN2C(=O)CC(NNc3ccc([N+](=O)[O-])cc3)C2=O)cc1OC (stereo not given) | + | 246 | 1 | -18 | 2
CCN(CC)C(=O)[C@H]1CC(CC(=O)NCCN2CCOCC2)C(=O)N2CCc3c([nH]c4ccccc34)[C@]12C (stereo not given in full) | i | i | -1 | -10 | nt
COC(=O)N/N=C/c1ccc([N+](=O)[O-])s1 | + | 311 | 2 | 6 | 3
Cc1ccc2[nH]cc(CCNC(=O)c3ccco3)c2c1 | i | 125 | 1 | 8 | -4
COC(=O)CCN1CCC2CC1c1cc(N3CCCCC3)ccc12 (stereo not given) | i | nt | -1 | -24 | nt
CC(=O)N1CCN(S(=O)(=O)c2cccc(C(=O)NCCC3=CCCCC3)c2)CC1 | i | 220 | -1 | -16 | -2
COc1ccc(S(=O)(=O)NC2CC2)cc1Br | + | 162 | 1 | -37 | 2
SMILES | Myeloid diff 2 | T cell HTS | GAA850 FXN act | NR2E3 ag-1 | NR2E3 ag-2
O=C(CCc1nnc(Cc2c[nH]c3ccccc23)o1)NCCC1CCCCO1 (stereo not given) | + | nt | 2 | -9 | nt
O=[N+]([O-])c1ccc(NN=C(Oc2ccccc2)c2ccc([N+](=O)[O-])cc2)cc1 | + | nt | -2 | -24 | nt
O=S(=O)(Nc1nc(-c2sccc2Cl)cs1)c1cc(Cl)ccc1Cl | i | 330 | 1 | 99* | 7
Cc1cccc(NC(=O)CSCC(=O)NCc2ccco2)c1 | i | 376 | 1 | -15 | 1
COC(=O)[C@@H](Cc1c[nH]c2ccccc12)NC(=O)c1cc(=O)[nH]c2ccccc12 | i | 145 | -1 | -1 | -3
Cc1cc(C)cc(C(O)c2ncc(-c3ccccc3Cl)[nH]2)c1 (stereo not given) | i | nt | 0 | -24 | nt
O=S(=O)(c1cccs1)N1CCN(c2ccc(O)cc2)CC1 | + | 452 | -2 | 16 | 2
COc1ccc(-c2ccc(C(=O)NCc3ccc(N(C)C)cc3)c3occc23)c(C)c1 | i | nt | 3 | -65 | nt
CC(C)CCC(O)(CCC(C)C)C(=O)NNc1ccccc1 | + | 371 | 2 | -7 | 1
COc1ccc(N2CCN(C(=O)COC(=O)/C=C/c3ccc(OC(F)F)cc3)CC2)cc1 | nt | 550 | 0 | 14 | 0
O=Cc1cc2ccccc2nc1SCCCF | + | 229 | 3 | 6 | 0
CCOc1[nH]n(-c2ccc(Cl)cc2)c(=O)c1C=Nc1ccc(OC)cc1 | + | 349 | -2 | -7 | 3
Cc1nn(Cc2ccc(C(=O)Nc3ccccc3C(F)(F)F)o2)c(C)c1Br | i | 365 | -1 | -1 | 1
Cc1cc(Cl)ccc1OCCCC(=O)N1CCOCC1 | i | 270 | -1 | -43 | -4
COc1ccc(-c2cc(-c3ccccc3)nc(SC(C)C(=O)O)c2C#N)cc1 (stereo not given) | i | 211 | 2 | -16 | 11
COC(=O)C(=O)C/C(=N/Nc1ncnc2ccccc12)c1ccc(Cl)cc1 | + | 306 | 5 | 2 | -2
CN(Cc1ccco1)C(=O)[C@H](Cc1ccccc1)NC(=O)CC[C@H]1O[C@@H](n2ccc(=O)[nH]c2=O)[C@H](O)[C@@H]1O | i | nt | nt | 7 | nt
CCOC(=O)NNC(=O)c1[nH]c2ccc(Br)cc2c1-c1ccccc1 | i | 194 | 0 | -51 | -1
CC(=O)NC(C)(c1ccccc1)c1nc(-c2cncnc2)cs1 (stereo not given) | i | nt | 0 | 7 | nt
O=C(Cn1cnnn1)OCC(=O)c1ccc(Cl)s1 | + | 314 | -1 | -44 | 4
O=C1/C(=C/c2ccc(N3CCOCC3)o2)SC(=Nc2ccccc2)N1CCc1c[nH]c2ccccc12 | + | 767 | -14 | 21 | 2
O=C(CCc1nnc2ccc(NCc3ccco3)nn12)N1CCCCC1 | + | 426 | 0 | -18 | 2
COC(=O)c1c(NC(=O)C2Cc3ccccc3C(=O)O2)sc2c1CCCC2 (stereo not given) | i | 195 | 3 | -31 | 3
